Compound activity: PubChem BioAssay, several laboratories
WT yeast gro inh: growth inhibition of WT yeast, mitochondrial fusion screen; mitochondrial fusion phenotypic screen, WT strain; inhibition, % at 10 µM; 2.1% of 190,000 active; in the data active = inhibition above about 58%; tested in S. cerevisiae
PMI act: activators of human phosphomannose isomerase; 0.005% of 190,000 active; activation factor at 20 µM; purified human PMI, coupled resazurin fluorescence, 20 min; hits give high values; 1 = vehicle control, 0 substrate-free wells;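 active = activation factor of 2 or more at 20 µM, relative to plate controls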
Target sequence (P34949 whole entry, looked up): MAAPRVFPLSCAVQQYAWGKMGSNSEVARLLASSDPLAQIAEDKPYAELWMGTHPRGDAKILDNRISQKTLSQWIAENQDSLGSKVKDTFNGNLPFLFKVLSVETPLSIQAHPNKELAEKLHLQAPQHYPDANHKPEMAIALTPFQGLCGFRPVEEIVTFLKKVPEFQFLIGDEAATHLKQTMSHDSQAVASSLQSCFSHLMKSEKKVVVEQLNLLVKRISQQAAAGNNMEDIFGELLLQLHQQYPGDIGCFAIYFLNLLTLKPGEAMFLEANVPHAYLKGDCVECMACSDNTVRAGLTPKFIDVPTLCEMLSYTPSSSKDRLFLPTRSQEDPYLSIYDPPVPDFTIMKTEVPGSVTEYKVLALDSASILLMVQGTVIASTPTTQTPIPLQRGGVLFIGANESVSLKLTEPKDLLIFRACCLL
Diaph act CS: counter-screen for diaphorase-based assays: diaphorase activators and chemical reducers | AID 1229 | activation factor at 20 µM | Diaphorase/resazurin coupled assay, resorufin fluorescence, 16 min; hits give high values; 1 = vehicle wells, 0 = NADH-free wells | 0.005% of 190,000 active;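 active = diaphorase activity raised at least twofold by the compound at 20 µM; inactive = activation factor below 2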
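Test system: Clostridium kluyveri diaphorase, purified enzyme; input: enzyme 0.07 U/mL final; buffer or medium: 50 mM HEPES pH 7.4 with 4.542 mM MgCl2, 0.005% Tween 20; also added: 0.114 mM NADH and 0.1 mM resazurin, final amounts; schedule: 16 min enzyme reaction, ambient temperature; technique: fluorescence of resorufin, 544 nm excitation, 590 nm emission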
PMI act satM6P: PMI (human) activation, high substrate; P34949; coupled PMI enzyme assay, resazurin fluorescence, 20 min; hits give high values; 1 = untreated enzyme, 0 = substrate-free blank; activation factor at 20 µM; 0.34% of 190,000 active;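 active = activation factor of 2 or more at 20 µM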
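Technique: Diaphorase-driven resazurin-to-resorufin fluorescence, excitation 544, emission 590 nm | Assay system: Human PMI in coupled enzyme assay | Times: Enzyme reaction with compound 20 min at room temperature | Medium: HEPES-buffered pH 7.4 with magnesium and detergent | Reagent: Mannose-6-phosphate 1.0 mM (near-saturating) plus 0.22 mM NADP+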
L major viab: reduces viability of Leishmania major promastigotes. resazurin fluorescence viability. AID 1063. inhibition, % at 10 µM. 9% of 200,000 active; in the data active = inhibition above about 50%;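 note: promastigotes grown with compound for 44 hours at 28 °C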
An asterisk follows results filed as active. Shown are actives, neighbours in structure and some others; about 10% of the full set was active somewhere.

SMILES	WT yeast gro inh	PMI act	Diaph act CS	PMI act satM6P	L major viab
Cc1ccc2c(c1)c1c(n2C)-c2[nH]ncc2CC1	96.2	0.9	0.7	0.9	98.7*
COc1ccc(C2=NOC(C(=O)N(C)Cc3ccccc3)C2)cc1 (centres undefined)	12.3	1	0.8	1	3.4
COc1ccc2cc(C(=O)Nc3ccc(O)cc3)sc(=O)c2c1OC	9.2	0.9	0.9	1	100.2*
COc1ccc(C2CC(=O)C3=C(C2)Nc2ncnn2C3c2ccccc2C)c(OC)c1 (centres undefined)	-11.5	0.9	0.7	0.8	100.3*
Cc1c(/C=N\NC(=O)C2COc3ccc(C(C)(C)C)cc3O2)c2ccccc2n1C (centres undefined)	29.0	0.8	0.8	0.9	10.4
Cc1ccc2nc(NC(=O)CSc3nnc(C)c(=O)n3N)sc2c1	-2.5	1.1	1.1	1	54.5*
CCCCc1cc(=O)oc2cc(C)cc(OCC(=O)O)c12	8.8	1.1	0.9	1.1	-3.1
c1ccc(CN2CCN(c3nc(-c4ccccc4)nc(-n4ccnc4)n3)CC2)cc1	56.0	0.9	0.9	0.9	-15.0
Cc1cc(C(=O)CCl)c(C)n1CCc1ccc(Cl)cc1	21.3	1.3	0.9	1.2	100.5*
CCCCn1nnc(NC(=O)c2ccc(-c3cccc([N+](=O)[O-])c3)o2)n1	17.8	1	0.9	0.9	55.6*
CCC(C)CCCCNC1=NCCS1 (centres undefined)	76.8	1.2	1.2	1.1	47.2
Cc1cc(N/N=C/c2c(O)ccc3ccccc23)nc(-c2ccccc2O)n1	1.1	0.9	0.9	0.9	96.8*
Nc1ncnc2nc(SCCOc3ccc(Cl)cc3)[nH]c12	9.0	1.1	0.9	1.1	55.3*
CCOc1ccc(S(=O)(=O)N(C)c2ccc(OCC(=O)NCc3ccc(C(=O)OC)cc3)cc2)cc1	4.4	1	0.8	0.9	2.0
Cc1nc(N2CCN(C(=O)c3ccco3)CC2)c2c3c(sc2n1)CCCC3	37.2	1	0.7	1	37.2
Cc1ccccc1C(=NCCCN(C)C)c1ccccc1C	12.6	1	0.9	1	11.2
O=[N+]([O-])c1ccc(COc2cccc(CNc3ccc(Br)cc3)c2)cc1	48.5	0.8	0.8	0.8	-1.5
COc1ccc(C2=CSC3=NNC4(CCCCC4)NN23)cc1	17.4	1.1	0.9	1	67.5*
CC(C)(Oc1ccc(Cl)cc1)C(=O)N/N=C/c1cn[nH]c1-c1ccccc1	-12.4	0.9	0.9	0.9	13.3
CCc1ccc(NC(=O)CS(=O)CC(=O)NC(C)CCc2ccco2)cc1 (centres undefined)	-18.0	1	0.8	0.9	17.7
CN(CCCN1CCOCC1)Cc1nc(-c2ccccc2)no1	4.9	1	0.9	1	77.8*
Cc1ccc(S(=O)(=O)N2CCCCC2C(=O)O)s1 (centres undefined)	1.3	1.1	1	1	1.2
COC(=O)C1=CN(CC2CCCO2)C=C(C(=O)OC)C1c1ccsc1 (centres undefined)	11.7	1.1	0.9	0.9	-5.1
CNC(=O)c1nnsc1S(=O)(=O)c1ccc(Cl)cc1	69.3*	0.9	0.9	0.9	59.0*
COc1ccccc1CC(=O)Nc1ccc(OC)c(OC)c1	5.1	1	0.9	1	-5.7
SMILES	WT yeast gro inh	PMI act	Diaph act CS	PMI act satM6P	L major viab
CCc1ccc(C2=NN(S(C)(=O)=O)C(c3cccs3)C2)cc1 (centres undefined)	13.6	0.9	0.9	1	67.3*
O=C(NCCOc1ccccc1)c1cc(C(=O)NCCOc2ccccc2)cc([N+](=O)[O-])c1	9.1	0.8	0.8	0.8	97.7*
S=C(c1ccc(-c2cccc(Cl)c2)o1)N1CCCCC1	58.1*	0.9	0.8	0.9	14.4
O=C(CN(c1ccc2c(c1)OCCO2)S(=O)(=O)c1ccccc1)N1CCN(Cc2ccccc2)CC1	11.0	0.9	0.7	0.9	15.5
Clc1cccc(/C(Cc2nc3ccccc3[nH]2)=N\Nc2ccccc2)c1	67.7	1.7	1	2.5*	39.7
COc1cccc(-c2nn(-c3ccccc3)cc2/C=C\C(=O)c2cccs2)c1	-5.0	0.9	1	1	65.4*
CCOC(=O)Cn1nnnc1C(CC)N(Cc1ccccc1)Cc1cc2cc(C)ccc2[nH]c1=O (centres undefined)	31.6	0.9	0.8	0.9	96.9*
O=C(COC(=O)c1cnc(Cl)c(Cl)c1)Nc1ccc(S(=O)(=O)N2CCCC2)cc1	8.3	0.9	0.8	0.9	-7.6
CCCC(=O)NC(c1ccc(OC)c(OC)c1)c1c(O)ccc2ccccc12 (centres undefined)	15.6	0.8	0.8	0.8	99.7*
Cc1sc(/C=C2\C(=O)ON=C2c2ccccc2)cc1Br	-26.6	1	1	1	-7.7
Cc1cc(Nc2ccccc2)nc(-c2ccccc2O)n1	-0.1	0.9	0.8	0.9	10.7
CCOc1ccc2nc(SCC(=O)N3CCCCCC3)c(C#N)cc2c1	-4.3	1	0.7	1.2	64.5*
Cc1cnc(C)c(N2CCN(Cc3nc(-c4ccc(C)o4)oc3C)CC2)n1	-11.5	0.8	0.9	0.7	-0.9
N/N=C(/Cc1nc2ccccc2[nH]1)c1ccc([N+](=O)[O-])cc1	90.1*	1.1	1	1	39.4
CC(=O)Nc1ccc(-c2csc(NCc3ccccc3)n2)cc1	-1.1	1	0.9	1	60.3*
N#CCCN(Cc1cccnc1)C(=O)Nc1ccccc1	5.8	0.8	0.8	0.9	-5.9
Cc1cc(NCCCN(C)C)n2nc(-c3cccs3)cc2n1	-0.4	1	1.1	1	76.7*
O=C(C1=C[C@@H](c2ccc(Br)cc2)C[C@@H](OCCCCO)O1)N1CCN(Cc2ccccc2)CC1	5.0	1	0.7	0.9	19.0
CSc1ccc(CNc2ccc(C)c(C)c2)cc1	13.2	0.9	0.8	0.9	-5.9
CCCn1nc([N+](=O)[O-])c(C(C#N)c2nc3ccccc3s2)c(Cl)c1=O (centres undefined)	77.7*	0.8	0.7	0.8	2.1
CSc1ccccc1NC(=S)N/N=C/c1cccn1Cc1ccc(F)cc1	64.7*	0.9	0.9	1	26.1
COc1ccc(C(=O)Cn2c(NCCO)nc3ccccc32)cc1	-5.8	1.1	1	1	0.7
Cn1cc(CN2CCCC(C(=O)c3cccs3)C2)c(-c2cccc(Cl)c2)n1 (centres undefined)	5.4	0.9	0.8	1	62.5*
COc1cc(Cl)c(S(=O)(=O)NCCCN2CCOCC2)cc1Cl	-16.0	1	0.9	1	93.1*
CCC(=O)Nc1nc2ccccc2n1Cc1ccc(C)cc1	13.1	1	1	1	98.7*
Cc1ccc(NC(=O)COC(=O)[C@H](C)NC(N)=O)c(C)c1	-7.8	1	0.8	0.9	-0.4
